According to ChEMBL document CHEMBL2331435, “Structure-activity relationship study of vitamin k derivatives yields highly potent neuroprotective agents” (J Med Chem, 2013):
Active and inactive are the calls of the source. The rule behind the calls is not given here.

Legend:
Mus musculus [1] = assay: Toxicity in BALB/cByJ mouse assessed as weight loss at 50 mg/kg, ip daily for 3 weeks measured 2 hrs after final injection; format: organism-based; design: dose 50 mg/kg, route intraperitoneal; conditions: in vivo
HT-22 [2] = assay: Neuroprotective activity in mouse HT22 cells assessed as reduction of glutamate-induced mitochondrial fragmentation at 250 nM after 8 hrs by Mitotracker DR staining-based fluorescence microscopic analysis; format: functional, cell-based
Procedure, shortened: (§1)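 HT22 cells were given 10 mM glutamate plus compound for 8 h, then co-stained with MitoSOX Red (5 μM final) and Mitotracker Deep Red (10 nM final) for 20 min. Cells were washed twice with HBSS and imaged live by fluorescence microscopy in HBSS.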

HT-22 [3] = assay: Antioxidant activity in mouse HT22 cells assessed as upregulation of NQO1 gene expression at 250 nM after 16 hrs by qRT-PCR analysis in the absence of glutamate; format: functional, cell-based
Procedure, shortened: (§2)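 HT22 cells were seeded at 3.0 × 10^5 per well and cultured overnight, then treated with or without 10 mM glutamate plus compound (DMSO stock) for 16 h. Cells were trypsinized and washed in cold Ca/Mg-free HBSS. HO-1 and NQO-1 mRNA were measured by qRT-PCR with β2-microglobulin as reference gene, and fold change was calculated by the Livak method.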

HT-22 [4] = assay: Ratio of VK2 IC50 to 2-((4-Chlorobenzyl)amino)naphthalene-1,4-dione IC50 for prevention from glutamate-induced oxidative cell death in mouse HT22 cells; format: functional
HT-22 [5] = assay: Neuroprotective activity in mouse HT22 cells assessed as reduction of glutamate-induced mitochondrial superoxide generation at 250 nM after 8 hrs by MitoSOX RED staining-based fluorescence microscopic analysis; format: functional, cell-based; procedure, shortened: as §1
HT-22 [6] = assay: Neuroprotective activity in mouse HT22 cells assessed as prevention from glutamate-induced oxidative cell death by MTS assay; format: functional
Procedure, shortened: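 HT22 cells grown in high-glucose DMEM with 10% FBS and antibiotic-antimycotic at 37°C, 5% CO2. Seeded at 5.0 × 10^3 cells/well overnight, then given 10 mM glutamate (final) plus compound from DMSO stock. MTS added 24 h after treatment, 2 h at 37°C, A490 read. Viability taken as % of untreated cells. PC50 from 12-point titrations; experiments repeated at least four times.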

[7] = target: Dynamin-1-like protein (Mus musculus) (UniProt Q8K1M6); assay: Inhibition of glutamate-induced decrease in DRP1 phosphorylation at serine 637 in mouse HT22 cells at 125 nM after 16 hrs by Western blotting analysis; format: cell-based; conditions: HT-22
Procedure, shortened: (§3)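 HT22 cells were treated with 10 mM glutamate plus compound for 16 h, harvested, and lysed in low-salt buffer (50 mM Tris-HCl pH 7.4, 150 mM NaCl, 10% glycerol, Triton X-100, protease/phosphatase inhibitors) for 30 min with a brief sonication. Lysates were run on 4–12% gels and immunoblotted for phospho-Drp1 Ser637, total Drp1, PGAM5, actin and α-tubulin, then analyzed by densitometry.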

HT-22 [8] = assay: Antioxidant activity in mouse HT22 cells assessed as reduction in glutamate-induced upregulation of NQO1 gene expression at 250 nM after 16 hrs by qRT-PCR analysis relative to glutamate-treated control; format: functional, cell-based; procedure, shortened: as §2
Mus musculus [9] = assay: Toxicity in BALB/cByJ mouse assessed as outward signs of distress at 50 mg/kg, ip daily for 3 weeks measured 2 hrs after final injection; format: organism-based; design: dose 50 mg/kg, route intraperitoneal; conditions: in vivo
HT-22 [10] = assay: Antioxidant activity in mouse HT22 cells assessed as upregulation of HO1 protein expression 8 hrs by Western blotting analysis; format: functional, cell-based
HT-22 [11] = assay: Antioxidant activity in mouse HT22 cells assessed as prevention of glutamate-induced intracellular accumulation of free radicals at 250 nM after 8 hrs by spectrofluorometric analysis; format: functional, cell-based
Procedure, shortened: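 HT22 cells were seeded at 5.0 × 10^3 per well and cultured overnight, then given 10 mM glutamate plus compound for 8 h. Rho123 was added at 5 μM final for 20 min, cells were washed twice with HBSS, and oxidized Rho123 fluorescence was read at 500 nm excitation and 536 nm emission.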

Mus musculus [12] = assay: Toxicity in BALB/cByJ mouse assessed as biochemical parameters at 50 mg/kg, ip daily for 3 weeks measured 2 hrs after final injection; format: organism-based; design: dose 50 mg/kg, route intraperitoneal; conditions: in vivo
HT-22 [13] = assay: Antioxidant activity in mouse HT22 cells assessed as upregulation of NQO1 protein expression 8 hrs by Western blotting analysis; format: functional, cell-based
[14] = Neurotoxicity in mouse HT22 cells assessed as cell viability after 24 hrs by MTS assay; format: toxicity, cell-based, HT-22; conditions: read-out: TC50
Procedure, shortened: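 HT22 cells were seeded at 5.0 × 10^3 per well, cultured overnight, and treated with a range of compound concentrations without glutamate for 24 h. MTS was added for 2 h and absorbance read at 490 nm. Viability was expressed as percent of untreated cells, and TC50 was fit from titration curves (7- or 12-point, n = 3–4).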

[15] = tested on: Radical scavenging activity; assay: Antioxidant activity assessed as DPPH free radical scavenging activity at 20 uM; format: functional
Procedure, shortened: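 Test agents at 20 μM final, added to 100 μM DPPH in methanol; absorbance at 517 nm monitored immediately for 10 min. Trolox and ascorbic acid served as positive controls, and the rate of absorbance loss was taken as antioxidant potency.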

[16] = target: T1, Serine/threonine-protein phosphatase PGAM5, mitochondrial (Mus musculus) (UniProt Q8BX10); assay: Inhibition of glutamate-induced increase in lower band of PGAM5 in mouse HT22 cells at 125 nM after 16 hrs by Western blotting analysis; format: cell-based; conditions: HT-22; procedure, shortened: as §3
T1 sequence (whole entry): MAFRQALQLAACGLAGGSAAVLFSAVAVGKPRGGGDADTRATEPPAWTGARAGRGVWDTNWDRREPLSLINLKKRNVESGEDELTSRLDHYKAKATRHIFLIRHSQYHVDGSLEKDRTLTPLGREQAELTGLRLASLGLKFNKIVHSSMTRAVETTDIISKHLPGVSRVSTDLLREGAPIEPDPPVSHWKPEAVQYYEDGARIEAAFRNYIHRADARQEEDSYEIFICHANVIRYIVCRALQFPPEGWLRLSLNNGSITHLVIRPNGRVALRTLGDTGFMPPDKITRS

[17] = Therapeutic index, ratio of cytotoxic TC50 for mouse HT22 cells to neuroprotective PD50 for mouse HT22 cells; format: cell-based, HT-22; conditions: read-out: TI
Mus musculus [18] = assay: Toxicity in BALB/cByJ mouse assessed as outward signs of pain at 50 mg/kg, ip daily for 3 weeks measured 2 hrs after final injection; format: organism-based; design: dose 50 mg/kg, route intraperitoneal; conditions: in vivo
HT-22 [19] = assay: Antioxidant activity in mouse HT22 cells assessed as upregulation of HO1 gene expression at 250 nM after 16 hrs by qRT-PCR analysis in the absence of glutamate; format: functional, cell-based; procedure, shortened: as §2
HT-22 [20] = assay: Antioxidant activity in mouse HT22 cells assessed as reduction in glutamate-induced upregulation of HO1 gene expression at 250 nM after 16 hrs by qRT-PCR analysis relative to glutamate-treated control; format: functional, cell-based; procedure, shortened: as §2
HT-22 [21] = assay: Neuroprotective activity in mouse HT22 cells assessed as prevention from tBuOOH-induced oxidative cell death after 3 hrs by MTS assay; format: functional, cell-based
Procedure, shortened: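 HT22 cells were seeded at 5.0 × 10^3 per well and cultured overnight, then exposed to 50 μM t-BuOOH (final) plus compound for 3 h. Medium was removed, cells were washed with HBSS and returned to normal medium. MTS was added 24 h after initial treatment, absorbance was read at 490 nm after 2 h, and viability was expressed as percent of untreated cells.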

HT-22 [22] = assay: Antioxidant activity in mouse HT22 cells assessed as reduction in glutamate-induced upregulation of HO1 gene expression at 250 nM after 16 hrs by qRT-PCR analysis relative to untreated control; format: functional, cell-based; procedure, shortened: as §2
[23] = target: Dynamin-1-like protein (Mus musculus) (UniProt Q8K1M6); assay: Inhibition of glutamate-induced decrease in DRP1 phosphorylation at serine 637 in mouse HT22 cells at 500 nM after 16 hrs by Western blotting analysis; format: cell-based; conditions: HT-22; procedure, shortened: as §3
[24] = target: T1, Serine/threonine-protein phosphatase PGAM5, mitochondrial (Mus musculus); assay: Inhibition of glutamate-induced increase in lower band of PGAM5 in mouse HT22 cells at 500 nM after 16 hrs by Western blotting analysis; format: cell-based; conditions: HT-22; procedure, shortened: as §3
HT-22 [25] = assay: Antioxidant activity in mouse HT22 cells assessed as prevention of glutamate-induced GSH depletion at 5 uM; format: functional, cell-based
Procedure, shortened: (§4)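 HT22 cells were exposed to 10 mM glutamate plus compound (DMSO stock) for 8 h. Total glutathione (reduced plus oxidized) in the supernatant of the cell homogenate was measured with a glutathione reductase enzymatic recycling kit. GSH reacts with DTNB to give TNB, read at 405 nm.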

HT-22 [26] = assay: Antioxidant activity in mouse HT22 cells assessed as prevention of glutamate-induced GSH depletion at 25 uM; format: functional, cell-based; procedure, shortened: as §4
HT-22 [27] = assay: Antioxidant activity in mouse HT22 cells assessed as prevention of glutamate-induced GSH depletion at 50 uM; format: functional, cell-based; procedure, shortened: as §4

Chain of Dynamin-1-like protein (Mus musculus) (Q8K1M6 whole entry): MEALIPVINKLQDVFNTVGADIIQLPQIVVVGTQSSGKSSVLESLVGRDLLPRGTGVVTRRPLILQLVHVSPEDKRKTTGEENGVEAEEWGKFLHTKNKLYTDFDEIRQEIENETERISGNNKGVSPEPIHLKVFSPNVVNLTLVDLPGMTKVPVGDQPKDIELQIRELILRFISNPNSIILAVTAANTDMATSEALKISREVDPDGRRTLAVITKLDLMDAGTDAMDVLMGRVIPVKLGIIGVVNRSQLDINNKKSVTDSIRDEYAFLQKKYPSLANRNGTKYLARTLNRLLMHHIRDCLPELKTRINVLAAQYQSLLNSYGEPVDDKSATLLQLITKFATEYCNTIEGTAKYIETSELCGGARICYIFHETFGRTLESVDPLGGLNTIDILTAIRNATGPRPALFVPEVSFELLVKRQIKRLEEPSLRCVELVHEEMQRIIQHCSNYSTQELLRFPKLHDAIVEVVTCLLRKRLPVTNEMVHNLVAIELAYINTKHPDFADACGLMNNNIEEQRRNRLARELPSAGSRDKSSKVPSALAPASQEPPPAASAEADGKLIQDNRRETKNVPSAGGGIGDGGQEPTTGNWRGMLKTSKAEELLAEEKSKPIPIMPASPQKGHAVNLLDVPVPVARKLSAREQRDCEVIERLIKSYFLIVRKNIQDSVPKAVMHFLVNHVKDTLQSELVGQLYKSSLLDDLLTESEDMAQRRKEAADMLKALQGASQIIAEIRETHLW

Structure (SMILES) | Activity (Mus musculus [1]) | Activity (HT-22 [2]) | Activity (HT-22 [3]) | Activity (HT-22 [5]) | PD50 (HT-22 [6]) [nM] | inhibition [7] | Activity (HT-22 [8]) | Activity (Mus musculus [9]) | Activity (HT-22 [10]) | Activity (HT-22 [11]) | Activity (Mus musculus [12]) | Activity (HT-22 [13]) | CC50 at 24 h [14] [µM] | Activity [15] | inhibition [16] | selectivity ratio [17] | Activity (HT-22 [19]) | Activity (HT-22 [20]) | Activity (HT-22 [21]) | Activity (HT-22 [22]) | other results
O=C1C=C(NCc2cccc(Cl)c2)C(=O)c2ccccc21 | Non-toxic | Active | inactive | Active | 31 | Active | inactive | Non-toxic | inactive | Active | Non-toxic | inactive | > 100 | inactive | Active | > 3230 | inactive | Active | Active | inactive | Ratio IC50 (HT-22 [4]): >10; Activity (Mus musculus [18]): Non-toxic
CC(C)=CCC/C(C)=C/CC/C(C)=C/CC/C(C)=C/CC1=C(C)C(=O)c2ccccc2C1=O [MENATETRENONE] |  | Active | inactive | Active | 432 |  | inactive |  | inactive | Active |  | inactive | > 100 | inactive |  |  | inactive | Active | Active | inactive | inhibition [23]: Active; inhibition [24]: Active
COC1=C(OC)C(=O)C(CCCCCCCCCCO)=C(C)C1=O |  |  |  |  |  |  |  |  |  |  |  |  |  |  |  |  |  |  |  |  | Activity (HT-22 [25]): inactive
Cc1c(C)c2c(c(C)c1O)CCC(C)(C(=O)O)O2 (centres undefined) |  |  |  |  |  |  |  |  |  |  |  |  |  | Active |  |  |  |  | inactive |  | Activity (HT-22 [26]): inactive
O=C1C=C(NCc2ccccc2)C(=O)c2ccccc21 | Non-toxic | Active | inactive | Active | 88 | Active | inactive | Non-toxic | inactive | Active | Non-toxic | inactive | > 100 | inactive | Active | > 1140 | inactive | Active | Active | inactive | Activity (Mus musculus [18]): Non-toxic
CN1C(=O)C(Cc2c[nH]c3ccccc23)NC1=S (centres undefined) |  |  |  |  |  |  |  |  |  |  |  |  |  |  |  |  |  |  |  |  | Activity (HT-22 [27]): inactive
